Shown are actives, neighbours in structure and some others; about 3.1% of the full set was active somewhere.
MEKK2mut PB1 HTS: signal of MEK5 binding to mutant human MEKK2 PB1 domain | bead flow cytometry, Alexa488-MEK5 binding to MEKK2 mutant | percent response, % at 10 µM | actives 0.35% (n = 290,000); in the data active = percent response above about 24%, passing the limit was not always enough
Apaf-1 inh: blocks human Apaf-1 apoptosome activity; O14727; reconstituted apoptosome caspase-3 activity, DEVD-Rh110 fluorescence; inhibition, % at 20 µM; actives 0.71% (n = 330,000); AID 489030; active = inhibition of at least 40% at 20 µM
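Material: cell-free apoptosome with Apaf-1, procaspase-3 and caspase-9; Buffer or medium: Hepes pH 7.5 with detergent and BSA; Reagent: cytochrome c trigger plus (Z-DEVD)2-Rh110 caspase-3 substrate; Times: compound with Apaf-1, dATP, procaspase-3 30 min, then 50 min reaction, room temperature; Technique: Rh110 fluorescence intensity.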
PREPL inhibitor: inhibits the human prolyl oligopeptidase-like enzyme; recombinant PREPL, fluorescence polarization activity-based probe; inhibition, % at 5.96 µM; actives 0.68% (n = 320,000); in the data active = inhibition above about 43%
Target sequence (Q4J6C6 whole entry, looked up): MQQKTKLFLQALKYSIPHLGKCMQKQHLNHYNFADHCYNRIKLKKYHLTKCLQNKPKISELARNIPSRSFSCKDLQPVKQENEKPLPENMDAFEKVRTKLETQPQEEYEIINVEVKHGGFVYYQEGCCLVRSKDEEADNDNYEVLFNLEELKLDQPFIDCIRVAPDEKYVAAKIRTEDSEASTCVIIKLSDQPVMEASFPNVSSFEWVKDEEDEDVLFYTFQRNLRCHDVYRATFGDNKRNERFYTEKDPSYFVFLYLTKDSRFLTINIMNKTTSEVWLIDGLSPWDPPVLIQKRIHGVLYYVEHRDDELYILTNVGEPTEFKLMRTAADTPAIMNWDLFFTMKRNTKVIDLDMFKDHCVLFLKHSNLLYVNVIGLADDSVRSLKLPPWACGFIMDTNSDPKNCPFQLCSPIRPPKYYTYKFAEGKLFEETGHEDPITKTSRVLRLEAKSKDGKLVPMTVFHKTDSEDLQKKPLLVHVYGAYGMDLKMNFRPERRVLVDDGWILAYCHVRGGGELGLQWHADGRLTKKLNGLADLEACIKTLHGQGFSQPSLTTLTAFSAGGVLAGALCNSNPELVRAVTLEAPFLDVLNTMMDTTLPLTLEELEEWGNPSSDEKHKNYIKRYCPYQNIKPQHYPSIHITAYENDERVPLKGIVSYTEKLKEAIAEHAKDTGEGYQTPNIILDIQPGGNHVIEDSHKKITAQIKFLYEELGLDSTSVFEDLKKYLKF
MEKK3 PB1 HTS: modulators (inhibitors or enhancers) of MEK5 binding to human MEKK3 PB1 domain | Q99759 | bead-based flow cytometry, Alexa488-MEK5 binding to MEKK3; actives lie on both sides; 0 = blocked by unlabeled MEK5, 100 = vehicle | binding response (% of control), % at 10 µM | actives 1.4% (n = 290,000) | AID 1529;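 active = binding response more than 3 SD above or below the average of its plate-row segment, actives on both sides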;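 note: Alexa488 bead fluorescence after subtracting the streptavidin-only scavenger bead signal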
UBC13 inh: blocks human UBC13 polyubiquitin chain formation | P61088 | TR-FRET | inhibition, % at 20 µM | actives 0.47% (n = 330,000) | AID 485273; in the data active = inhibition above about 45%, passing the limit was not always enough
MEKK2 WT-MEK5: raises or lowers MEK5 binding to wildtype human MEKK2 PB1 domain. Q9Y2U5. bead flow cytometry, Alexa488-MEK5 binding to MEKK2 WT; actives lie on both sides. binding response (% of control), % at 10 µM. actives 1.1% (n = 290,000); in the data active = binding response below about 67% or above about 130%
MEKK2wt confirm: raises or lowers MEK5 binding to wildtype human MEKK2, retest | shares compounds with MEKK3 PB1 HTS | bead flow cytometry, Alexa488-MEK5 binding to MEKK2 WT; actives lie on both sides | binding response (% of control), % at 10 µM | actives 2.4% (n = 5,900) | AID 1892; in the data active = binding response below about 16% or above about 210%; inactive = in between
MEKK2mut confirm: signal of MEK5 binding to mutant human MEKK2, retest. shares compounds with MEKK3 PB1 HTS. bead flow cytometry, Alexa488-MEK5 binding to MEKK2 mutant. percent response, % at 10 µM. actives 2% (n = 5,900). AID 1893; in the data active = percent response mostly above about 71%, no sharp cut-off; inactive = mostly below about 38%;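 note: higher means compound restores mutant binding toward wildtype level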
MEKK3 confirm: confirmation of inhibitors of MEK5 binding to human MEKK3; shares compounds with MEKK3 PB1 HTS; bead flow cytometry, Alexa488-MEK5 binding to MEKK3; stronger effect = lower value; binding response (% of control), % at 10 µM; actives 1.8% (n = 5,900);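 active = binding response below 72% of control, or above a set upper limit, though filed actives all read lower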
Of the large screens only hits and unclear results are named; the others gave an inactive call (follow-up assays come after a bar, where shown); [ ] = dose if it differs, or a comment.

COc1ccc(Cl)cc1NS(=O)(=O)c1cccc(C(=O)NCC2(N(C)C)CCCCC2)c1	none (no result: PREPL inhibitor)
CS(=O)(=O)NCc1ccccc1Br	none (no result: MEKK2mut PB1 HTS, MEKK3 PB1 HTS, MEKK2 WT-MEK5)
CCCC(=O)NC(c1cccs1)c1cc([N+](=O)[O-])c2cccnc2c1O (centres undefined)	none (no result: Apaf-1 inh, UBC13 inh)
O=C(CSc1nnnn1-c1cccc(F)c1)NC1CCCCC1	none (no result: MEKK2mut PB1 HTS, MEKK3 PB1 HTS, MEKK2 WT-MEK5)
Oc1ccc2ccc3[nH]cnc3c2c1	MEKK3 PB1 HTS 39[inhibitor], MEKK2 WT-MEK5 45[inhibitor] | MEKK2wt confirm inactive | MEKK2mut confirm inactive | MEKK3 confirm inactive
CC1CC(C)CN(C(=O)COC(=O)c2ccc3c(c2)OCO3)C1 (centres undefined)	none (no result: MEKK2mut PB1 HTS, MEKK3 PB1 HTS, MEKK2 WT-MEK5)
CC(=O)N1N=C(c2ccco2)CC1c1ccc(Br)cc1 (centres undefined)	none
O=C(Nc1ccc2c(c1)nc1n2CCN(Cc2ccccc2)C1)c1cccs1	MEKK2 WT-MEK5 3.0[inhibitor] | MEKK2wt confirm inactive | MEKK2mut confirm inactive | MEKK3 confirm inactive
COc1ccc(CN2CCN(CCCCOc3ccc(Cl)cc3)CC2)c(OC)c1OC	none
COCCNC(=O)CSc1nc(-c2ccc(OC)c(OC)c2)cc(C(F)(F)F)n1	MEKK3 PB1 HTS 79.0[inhibitor] | MEKK2wt confirm inactive | MEKK2mut confirm inactive | MEKK3 confirm inactive
Cc1ccc(C(=O)Nc2ccc(Br)c(C(F)(F)F)c2)cc1	MEKK2 WT-MEK5 170 | MEKK2wt confirm inactive | MEKK2mut confirm inactive | MEKK3 confirm inactive
O=S(=O)(NCC1CCN(c2ccc(S(=O)(=O)N3CCOCC3)cc2)CC1)c1ccc(F)cc1	none
c1ccc2[nH]c(N3CCOCC3)nc2c1	none
COc1cc(C(=O)NCCN2CCCC2)cc(OC)c1OC	none
COc1cccc(/C=N/NC(=O)Cn2ccnc2C)c1	MEKK3 PB1 HTS 142.0 | MEKK2wt confirm inactive | MEKK2mut confirm inactive | MEKK3 confirm inactive
CCOC(=O)c1c(C)oc2ccc(O)c(CN(C)C)c12	none
CN(Cc1ccccc1)C(=O)COC(=O)CN1C(=O)c2ccccc2C1=O	none (no result: MEKK2mut PB1 HTS, MEKK3 PB1 HTS, MEKK2 WT-MEK5)
CC(=O)Nc1cc(C(=O)N(C)Cc2ccco2)ccc1Sc1ccc(Cl)cc1	MEKK3 PB1 HTS 142.0 | MEKK2wt confirm inactive | MEKK2mut confirm inactive | MEKK3 confirm inactive
CC(=O)Nc1ccc(OC(=O)c2c(-c3ccccc3Cl)noc2C)cc1	MEKK3 PB1 HTS 144 | MEKK2wt confirm inactive | MEKK2mut confirm inactive | MEKK3 confirm inactive
O=C(CSCc1ccc(Cl)c(Cl)c1)Nc1c[nH]c(=O)[nH]c1=O	MEKK3 PB1 HTS 71[inhibitor] | MEKK2wt confirm inactive | MEKK2mut confirm inactive | MEKK3 confirm inactive
Cc1ccc(C(=O)NCC(=O)NCCc2ccc(S(N)(=O)=O)cc2)s1	MEKK3 PB1 HTS 34.0[inhibitor], MEKK2 WT-MEK5 38.0[inhibitor] | MEKK2wt confirm inactive | MEKK2mut confirm inactive | MEKK3 confirm inactive
CN1CCN(c2ccccc2NC(=O)c2ccc(-c3ccc(Cl)c(Cl)c3)o2)CC1	Apaf-1 inh 46, MEKK2 WT-MEK5 139 | MEKK2wt confirm inactive | MEKK2mut confirm inactive | MEKK3 confirm inactive
O=S(=O)(N/N=C\c1cn(-c2ccccc2)nc1-c1ccccc1)c1ccccc1	MEKK3 PB1 HTS 126 | MEKK2wt confirm inactive | MEKK2mut confirm inactive | MEKK3 confirm inactive
C/C(=N\NC(=O)c1cccc(S(=O)(=O)N2CCCC2)c1)c1ccc(OCC(=O)N(C)C)cc1	none (no result: MEKK2mut PB1 HTS, MEKK3 PB1 HTS, MEKK2 WT-MEK5)
O=C1CC(N2CCOCC2)C(=O)N1CCN1C(=O)CC(N2CCOCC2)C1=O (centres undefined)	MEKK3 PB1 HTS 2.0[inhibitor], MEKK2 WT-MEK5 2.0[inhibitor] | MEKK2wt confirm inactive | MEKK2mut confirm inactive | MEKK3 confirm inactive
Cc1nc(C)c(C(=O)NNS(=O)(=O)c2ccccc2)s1	MEKK3 PB1 HTS 140.0 | MEKK2wt confirm inactive | MEKK2mut confirm inactive | MEKK3 confirm inactive
COc1cc(C(=O)NCCC(=O)NCCN2CCCCCC2)cc(OC)c1OC	MEKK2 WT-MEK5 143 | MEKK2wt confirm inactive | MEKK2mut confirm inactive | MEKK3 confirm inactive
O=C(NCc1ccco1)C1CC(c2ccc(F)cc2)=NO1 (centres undefined)	MEKK3 PB1 HTS 73[inhibitor] | MEKK2wt confirm inactive | MEKK2mut confirm inactive | MEKK3 confirm inactive
CCCc1nc(SCC(=O)Nc2nnc(CC)s2)c2c(C)c(C)sc2n1	MEKK3 PB1 HTS 122.0 | MEKK2wt confirm inactive | MEKK2mut confirm inactive | MEKK3 confirm inactive
CC(=O)OCC(=O)Nc1ccccc1OC(F)F	none
Cc1cc(OCCN2CCN(S(=O)(=O)c3ccccc3F)CC2)ccc1C(C)C	none (no result: MEKK2mut PB1 HTS, MEKK3 PB1 HTS, MEKK2 WT-MEK5)
Cc1ccc(OCC(O)Cn2c(=N)n(CCN3CCCCC3)c3ccccc32)cc1 (centres undefined)	MEKK2 WT-MEK5 145.0 | MEKK2wt confirm inactive | MEKK2mut confirm inactive | MEKK3 confirm inactive
COc1cccc(C(=O)Nc2ccccc2N2CCN(C(=O)c3ccccc3)CC2)c1	none (no result: MEKK2mut PB1 HTS, MEKK3 PB1 HTS, MEKK2 WT-MEK5)
O=C(Nc1ccccc1-c1ccccc1)NC1CCN(C(=O)N2CCOCC2)CC1	MEKK3 PB1 HTS 122 | MEKK2wt confirm inactive | MEKK2mut confirm inactive | MEKK3 confirm inactive
Cc1ccnc2nc(C(=O)OCC(=O)NCCc3ccc(Cl)cc3)nn12	MEKK3 PB1 HTS 135.0 | MEKK2wt confirm inactive | MEKK2mut confirm inactive | MEKK3 confirm 62.0
COc1cc2nc(N(CCCN(C)C)C(=O)c3ccc(S(=O)(=O)N(C)C4CCCCC4)cc3)sc2cc1OC	none (no result: MEKK2mut PB1 HTS, MEKK3 PB1 HTS, MEKK2 WT-MEK5)
COc1ccc2nc(N3CCCC(C(=O)NCCCN4C(C)CCCC4C)C3)sc2c1 (centres undefined)	none
Cc1cccc2sc(N(CCCN(C)C)C(=O)c3sc4ccccc4c3Cl)nc12	MEKK2mut PB1 HTS 53, MEKK2 WT-MEK5 197 | MEKK2wt confirm inactive | MEKK2mut confirm inactive | MEKK3 confirm inactive
COc1cc(C#N)c(NC(=O)CN2CCN(CCO)CC2)cc1OC	MEKK3 PB1 HTS 47[inhibitor] | MEKK2wt confirm inactive | MEKK2mut confirm inactive | MEKK3 confirm inactive
